Test results: ChEMBL document CHEMBL6071151, “Discovery of Inhibitors Targeting Protein-Protein Interaction between Bacterial RNA Polymerase and NusG as Novel Antimicrobials” (J Med Chem, 2024)

Assays:
Assay type in all cases: functional
Enterobacter cloacae = experiment: Antimicrobial activity against Enterobacter cloacae ATCC 13047 assessed as reduction in microbial growth measured after 20 hrs by CLSI based broth microdilution method
Summary of the method: (§1)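 Broth microdilution per CLSI in cation-adjusted Mueller-Hinton broth. Two-fold serial dilutions from 256 to 0.25 μg/mL, inoculum about 5 × 10⁵ CFU/mL. Read after 20 h at 37 °C. MIC is the lowest concentration with no visible growth. Run in duplicate.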

Acinetobacter baumannii = experiment: Antimicrobial activity against Acinetobacter baumannii ATCC 19606 assessed as reduction in microbial growth measured after 20 hrs by CLSI based broth microdilution method; summary of the method: as §1
Klebsiella pneumoniae = experiment: Antimicrobial activity against Klebsiella pneumoniae ATCC 700603 assessed as reduction in microbial growth measured after 20 hrs by CLSI based broth microdilution method; summary of the method: as §1
Enterococcus faecalis = experiment: Antimicrobial activity against Enterococcus faecalis ATCC 19433 assessed as reduction in microbial growth measured after 20 hrs by CLSI based broth microdilution method; summary of the method: as §1
Pseudomonas aeruginosa = experiment: Antimicrobial activity against Pseudomonas aeruginosa ATCC 27853 assessed as reduction in microbial growth measured after 20 hrs by CLSI based broth microdilution method; summary of the method: as §1
Staphylococcus aureus [1] = experiment: Antimicrobial activity against Staphylococcus aureus ATCC 25923 assessed as reduction in microbial growth measured after 20 hrs by CLSI based broth microdilution method; summary of the method: as §1
Escherichia coli = experiment: Antimicrobial activity against Escherichia coli ATCC 25922 assessed as reduction in microbial growth measured after 20 hrs by CLSI based broth microdilution method; summary of the method: as §1
Streptococcus pneumoniae = experiment: Antimicrobial activity against Streptococcus pneumoniae ATCC 49619 assessed as reduction in microbial growth measured after 20 hrs by CLSI based broth microdilution method
Staphylococcus aureus [2] = experiment: Antimicrobial activity against Staphylococcus aureus ATCC 29213 assessed as reduction in microbial growth measured after 20 hrs by CLSI based broth microdilution method; summary of the method: as §1

Row | SMILES | MIC (Enterobacter cloacae) | MIC (Acinetobacter baumannii) | MIC (Klebsiella pneumoniae) | MIC (Enterococcus faecalis) | MIC (Pseudomonas aeruginosa) | MIC (Staphylococcus aureus [1]) | MIC (Escherichia coli) | MIC (Streptococcus pneumoniae) | MIC (Staphylococcus aureus [2])
1 | OC(CNCCNc1cccc(C(F)(F)F)c1)COc1ccc(C(F)(F)F)cc1 (stereo not given) | > 256 µg/mL | > 256 µg/mL | > 256 µg/mL | > 256 µg/mL | > 256 µg/mL | > 256 µg/mL | > 256 µg/mL | > 256 µg/mL | > 256 µg/mL
2 | OC(CNCCNc1ccc(-c2ccccc2)cc1)COc1ccc(C(F)(F)F)cc1 (stereo not given) | > 256 µg/mL | > 256 µg/mL | > 256 µg/mL | > 256 µg/mL | > 256 µg/mL | > 256 µg/mL | > 256 µg/mL | > 256 µg/mL | > 256 µg/mL
3 | O=[N+]([O-])c1ccccc1NCCNCC(O)COc1ccc(C(F)(F)F)cc1 (stereo not given) | 128 µg/mL | > 256 µg/mL | > 256 µg/mL | 128 µg/mL | > 256 µg/mL | 128 µg/mL | > 256 µg/mL | 32 µg/mL | 128 µg/mL
4 | O=[N+]([O-])c1ccc(OCC(O)CNCCNc2cc(C(F)(F)F)ccn2)cc1 (stereo not given) | 256 µg/mL | > 256 µg/mL | > 256 µg/mL | 128 µg/mL | > 256 µg/mL | 128 µg/mL | > 256 µg/mL | 64 µg/mL | 128 µg/mL
5 | OC(CNCCNc1ccc(C(F)(F)F)cc1)COc1ccc(C(F)(F)F)cc1 (stereo not given) | 256 µg/mL | 256 µg/mL | > 256 µg/mL | 32 µg/mL | > 256 µg/mL | 64 µg/mL | 128 µg/mL | 8 µg/mL | 32 µg/mL
6 | OC(CNCCNc1ccccc1C(F)(F)F)COc1ccccc1C(F)(F)F (stereo not given) | 64 µg/mL | 64 µg/mL | > 256 µg/mL | 32 µg/mL | > 256 µg/mL | 64 µg/mL | 64 µg/mL | 32 µg/mL | 32 µg/mL
7 | O=[N+]([O-])c1ccc(OCC(O)CNCCNc2ccc(F)cn2)cc1 (stereo not given) | > 256 µg/mL | > 256 µg/mL | > 256 µg/mL | > 256 µg/mL | > 256 µg/mL | > 256 µg/mL | > 256 µg/mL | > 256 µg/mL | > 256 µg/mL
8 | O=[N+]([O-])c1ccc(OCC(O)CNCCNc2cccc(C(F)(F)F)n2)cc1 (stereo not given) | 256 µg/mL | 256 µg/mL | > 256 µg/mL | 128 µg/mL | > 256 µg/mL | 128 µg/mL | 256 µg/mL | 32 µg/mL | 64 µg/mL
9 | N#Cc1ccccc1NCCNCC(O)COc1ccc(C(F)(F)F)cc1 (stereo not given) | 128 µg/mL | 128 µg/mL | > 256 µg/mL | 128 µg/mL | > 256 µg/mL | 128 µg/mL | 16 µg/mL | 64 µg/mL | 128 µg/mL
10 | OC(CNCCNc1ccccc1C(F)(F)F)COc1cccc(C(F)(F)F)c1 (stereo not given) | 32 µg/mL | 32 µg/mL | > 256 µg/mL | 16 µg/mL | > 256 µg/mL | 32 µg/mL | 32 µg/mL | 16 µg/mL | 32 µg/mL
11 | OC(CNCCNc1ccc(C(F)(F)F)cn1)COc1ccc(C(F)(F)F)cc1 (stereo not given) | > 256 µg/mL | 64 µg/mL | > 256 µg/mL | 64 µg/mL | > 256 µg/mL | 64 µg/mL | 64 µg/mL | 16 µg/mL | 32 µg/mL
12 | O=[N+]([O-])c1ccc(OCC(O)CNCCNc2ncccc2C(F)(F)F)cc1 (stereo not given) | > 256 µg/mL | > 256 µg/mL | > 256 µg/mL | 256 µg/mL | > 256 µg/mL | 128 µg/mL | > 256 µg/mL | 64 µg/mL | 128 µg/mL
13 | O=[N+]([O-])c1ccc(OCC(O)CNCCNc2ncc(C(F)(F)F)cn2)cc1 (stereo not given) | > 256 µg/mL | > 256 µg/mL | > 256 µg/mL | > 256 µg/mL | > 256 µg/mL | 256 µg/mL | > 256 µg/mL | 128 µg/mL | 256 µg/mL
14 | OC(CNCCNc1ccc(C(F)(F)F)cn1)CNc1ccc(C(F)(F)F)cc1 (stereo not given) | 64 µg/mL | 32 µg/mL | > 256 µg/mL | 16 µg/mL | > 256 µg/mL | 32 µg/mL | 64 µg/mL | 16 µg/mL | 32 µg/mL
15 | OC(CNCCNc1ccc(C(F)(F)F)cn1)CSCc1ccc(C(F)(F)F)cc1 (stereo not given) | 64 µg/mL | 32 µg/mL | > 256 µg/mL | 32 µg/mL | > 256 µg/mL | 16 µg/mL | 32 µg/mL | 16 µg/mL | 8 µg/mL
16 | OC(CNCCNc1ccc(C(F)(F)F)cn1)COCc1ccccc1C(F)(F)F (stereo not given) | 128 µg/mL | 128 µg/mL | > 256 µg/mL | 128 µg/mL | > 256 µg/mL | 64 µg/mL | 128 µg/mL | 64 µg/mL | 64 µg/mL
17 | O=[N+]([O-])c1ccc(NCCNCC(O)COCc2ccc(C(F)(F)F)cc2)nc1 (stereo not given) | 128 µg/mL | 128 µg/mL | 256 µg/mL | 128 µg/mL | > 256 µg/mL | 128 µg/mL | 128 µg/mL | 64 µg/mL | 64 µg/mL
18 | OC(CNCCNc1ccccc1C(F)(F)F)COCc1ccccc1C(F)(F)F (stereo not given) | > 256 µg/mL | > 256 µg/mL | > 256 µg/mL | > 256 µg/mL | > 256 µg/mL | > 256 µg/mL | > 256 µg/mL | 128 µg/mL | 128 µg/mL
19 | COc1ccc(OCC(O)CNCCNc2nccc(C(F)(F)F)n2)cc1 (stereo not given) | > 256 µg/mL | > 256 µg/mL | > 256 µg/mL | > 256 µg/mL | > 256 µg/mL | > 256 µg/mL | > 256 µg/mL | 256 µg/mL | > 256 µg/mL
20 | O=[N+]([O-])c1ccc(OCC(O)CNCCNc2ccc(C(F)(F)F)cn2)cc1 (stereo not given) | 128 µg/mL | 128 µg/mL | > 256 µg/mL | 128 µg/mL | > 256 µg/mL | 32 µg/mL | 128 µg/mL | 64 µg/mL | 32 µg/mL
21 | OC(CNCCNc1nccc(C(F)(F)F)n1)COc1ccc(F)c(F)c1 (stereo not given) | 256 µg/mL | 256 µg/mL | > 256 µg/mL | 256 µg/mL | > 256 µg/mL | 256 µg/mL | 128 µg/mL | 64 µg/mL | 256 µg/mL
22 | OC(CNCCNc1nccc(C(F)(F)F)n1)COc1ccc(C(F)(F)F)cc1 (stereo not given) | > 256 µg/mL | 128 µg/mL | > 256 µg/mL | 64 µg/mL | > 256 µg/mL | 64 µg/mL | > 256 µg/mL | 32 µg/mL | 64 µg/mL
23 | O=S(=O)(NCCNCC(O)COc1ccc(C(F)(F)F)cc1)c1ccccc1C(F)(F)F (stereo not given) | 128 µg/mL | 64 µg/mL | > 256 µg/mL | 64 µg/mL | > 256 µg/mL | 64 µg/mL | 64 µg/mL | 32 µg/mL | 64 µg/mL
24 | O=[N+]([O-])c1ccc(OCC(O)CNCCNc2nccc(C(F)(F)F)n2)cc1 (stereo not given) | > 256 µg/mL | > 256 µg/mL | > 256 µg/mL | 256 µg/mL | > 256 µg/mL | 256 µg/mL | > 256 µg/mL | 128 µg/mL | 128 µg/mL
25 | OC(CNCCNc1nccc(C(F)(F)F)n1)COc1ccccc1 (stereo not given) | > 256 µg/mL | > 256 µg/mL | > 256 µg/mL | > 256 µg/mL | > 256 µg/mL | > 256 µg/mL | > 256 µg/mL | 128 µg/mL | > 256 µg/mL
